Measurements from PMC2955813 (Cancer prevention research (Philadelphia, Pa.), 2010).

Key:
[1] = biological target: T1, Purified ovine COX-2 (Ovis aries, UniProt P79208); test: COX-2 inhibition, purified enzyme; assay type: biochemical; conditions: read-out: IC50 COX-2
T1 sequence (P79208 17-603): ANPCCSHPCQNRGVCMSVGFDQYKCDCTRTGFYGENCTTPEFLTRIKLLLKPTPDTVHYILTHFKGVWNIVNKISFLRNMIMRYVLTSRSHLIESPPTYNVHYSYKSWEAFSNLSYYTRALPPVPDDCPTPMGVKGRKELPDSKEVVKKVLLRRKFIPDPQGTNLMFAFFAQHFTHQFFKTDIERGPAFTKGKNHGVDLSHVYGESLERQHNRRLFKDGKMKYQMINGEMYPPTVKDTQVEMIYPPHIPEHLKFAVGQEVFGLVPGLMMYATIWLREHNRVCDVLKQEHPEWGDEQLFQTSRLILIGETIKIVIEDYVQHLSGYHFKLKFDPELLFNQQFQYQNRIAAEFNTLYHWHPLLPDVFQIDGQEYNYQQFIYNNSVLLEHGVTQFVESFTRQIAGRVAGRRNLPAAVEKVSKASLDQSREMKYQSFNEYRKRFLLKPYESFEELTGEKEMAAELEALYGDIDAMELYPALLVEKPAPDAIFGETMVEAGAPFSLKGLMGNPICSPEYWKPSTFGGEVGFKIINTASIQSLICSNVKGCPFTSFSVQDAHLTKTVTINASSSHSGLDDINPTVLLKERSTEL

[2] = tested on: human HT-29 colon tumor xenograft; test: HT-29 colon tumor xenograft efficacy; assay type: in vivo, male NCr-nu/nu athymic mice; conditions: 50 mg/kg once daily oral gavage
Summary of the method: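 Male NCr-nu/nu mice, 5–6 weeks old, were implanted subcutaneously with HT-29 tumor fragments; 10 mice per group, vehicle-treated control. Dosing started at tumor size 75–200 mg: 50 mg/kg oral gavage once daily for 40 days, as a suspension in 0.5% CMC, 0.25% Tween 80 in water. Tumor dimensions and body weight were measured twice weekly; mortality checked daily.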

[3] = Tolerance study; assay type: in vivo; conditions: daily oral gavage for 20 days; no deaths or significant weight loss
[4] = tested on: HT-29 cells; test: 3H-thymidine incorporation proliferation assay; assay type: cell-based, human; conditions: read-out: IC50 Proliferation, 72 hours, tritiated thymidine assay
Summary of the method: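 HT-29 cells (>95% viable by trypan blue) were treated for 72 h in total. 1 μCi ³H-thymidine was added at 56 h and incubation continued 16 h at 37°C. DNA was harvested onto filters and uptake counted by scintillation.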

[5] = biological target: T2, Purified ovine COX-1 (Ovis aries, UniProt P05979); test: COX-1 inhibition, purified enzyme; assay type: biochemical; conditions: read-out: IC50 COX-1
T2 sequence (P05979 25-600): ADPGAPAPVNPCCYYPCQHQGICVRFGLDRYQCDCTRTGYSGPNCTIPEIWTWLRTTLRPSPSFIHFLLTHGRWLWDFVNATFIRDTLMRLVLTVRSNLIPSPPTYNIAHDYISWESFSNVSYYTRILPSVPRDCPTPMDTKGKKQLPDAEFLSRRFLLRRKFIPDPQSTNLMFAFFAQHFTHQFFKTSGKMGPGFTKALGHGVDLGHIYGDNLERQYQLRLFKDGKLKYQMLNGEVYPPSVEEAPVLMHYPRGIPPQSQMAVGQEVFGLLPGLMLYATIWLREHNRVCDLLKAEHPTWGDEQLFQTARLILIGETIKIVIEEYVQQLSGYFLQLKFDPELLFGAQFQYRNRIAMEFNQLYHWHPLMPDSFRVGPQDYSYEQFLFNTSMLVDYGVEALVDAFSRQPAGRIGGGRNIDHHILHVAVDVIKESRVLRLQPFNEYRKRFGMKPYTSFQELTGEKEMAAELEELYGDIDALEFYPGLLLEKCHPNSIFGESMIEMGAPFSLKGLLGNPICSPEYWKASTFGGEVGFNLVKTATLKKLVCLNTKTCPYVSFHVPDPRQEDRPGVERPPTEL

[6] = tested on: cGMP PDE in HT-29 human colon tumor cell lysates; test: cGMP PDE scintillation proximity assay in HT-29 lysate; assay type: biochemical; conditions: HT-29 cell lysates; for IC50: read-out: IC50 cGMP PDE, scintillation proximity assay; for effect on cGMP PDE activity: NSAID panel
Summary of the method: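 The reaction was stopped with scintillation proximity beads that bind the labeled product, then counted.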

[7] = Plasma levels of sulindac and metabolites; assay type: in vivo; conditions: for concentration at 6 h: mouse, plasma, po, 50 mg/kg
[8] = tested on: HT-29, SW480, and HCT116 human colon cancer cell lines; test: Cell Titer Glo growth assay, colon tumor cell lines; assay type: cell-based; conditions: for HT-29 growth inhibition: NSAID panel; for effect on colon tumor cell growth: PDE isozyme specific inhibitors; for IC50: Homo sapiens, 72 h, read-out: growth inhibition IC50, range over cell lines
[9] = tested on: intracellular cGMP levels in colon tumor cells; conditions: cited from earlier work
[10] = tested on: cGMP hydrolysis in HT-29 cell lysate; test: IMAP fluorescence polarization PDE assay, cGMP hydrolysis in HT-29 lysate; assay type: biochemical, human; conditions: HT-29 cell lysates; concentration not given
Summary of the method: (§1)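 HT-29 or FHC cells were lysed in ice-cold 20 mM Tris-acetate, 5 mM Mg acetate, 1 mM EGTA, 0.8% Triton X-100, 50 mM NaF, protease inhibitors, pH 7.4. Lysates were cleared at 10,000g, 10 min, 4°C, and protein measured by BCA. PDE activity was read by IMAP fluorescence polarization, with Fl-cAMP and TAMRA-cGMP as substrates so cAMP and cGMP hydrolysis were measured together.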

[11] = biological target: recombinant PDE2 (Homo sapiens, UniProt O00408); test: Recombinant PDE2 inhibition; assay type: biochemical; conditions: recombinant isozyme, cAMP as substrate; data not shown
[12] = tested on: recombinant PDE3; test: Recombinant PDE3 inhibition; assay type: biochemical; conditions: recombinant isozyme, cAMP as substrate; data not shown
[13] = tested on: Tcf/Lef-mediated transcription in HT-29, HCT-116, and SW480 colon cancer cells; test: TOPFlash luciferase reporter assay; assay type: cell-based, human; conditions: HT-29, HCT-116, SW480, 24 hours
Summary of the method: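 Cells were transiently co-transfected with the TOPFlash luciferase construct and a β-galactosidase expression vector, then treated for 24 h. After lysis, luciferase and β-galactosidase activities were measured, and luciferase was normalized to β-galactosidase.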

[14] = tested on: cAMP hydrolysis in HT-29 cell lysate; test: IMAP fluorescence polarization PDE assay, cAMP hydrolysis in HT-29 lysate; assay type: biochemical, human
[15] = tested on: cyclinD1 and survivin expression in SW480 cells; test: Western blot of cyclin D1 and survivin; assay type: cell-based, human; conditions: time-dependent
Summary of the method: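 SW480 lysate (ice-cold Tris-acetate/Triton X-100/NaF buffer, pH 7.4, cleared at 10,000g, 4°C) was loaded at 30 μg protein per lane. Proteins were separated by 12% SDS-PAGE and transferred to nitrocellulose, blocked with 5% BSA in TBS/0.05% Tween-20, and probed for cyclin D1 and survivin, with β-actin as loading control.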

[16] = tested on: cGMP PDE in FHC lysates; test: IMAP fluorescence polarization PDE assay, cGMP hydrolysis in FHC lysate; assay type: biochemical, human; conditions: FHC lysate compared with HT-29 lysate
Summary of the method: as §1

[17] = tested on: cGMP PDE activity in lysates from HT-29 tumors established in athymic mice; test: cGMP PDE in HT-29 tumor homogenates versus normal rat colonic mucosa; assay type: biochemical, human; conditions: HT-29 tumor lysate vs normal rat colonic mucosa lysate

recombinant PDE2, sequence (O00408 whole entry): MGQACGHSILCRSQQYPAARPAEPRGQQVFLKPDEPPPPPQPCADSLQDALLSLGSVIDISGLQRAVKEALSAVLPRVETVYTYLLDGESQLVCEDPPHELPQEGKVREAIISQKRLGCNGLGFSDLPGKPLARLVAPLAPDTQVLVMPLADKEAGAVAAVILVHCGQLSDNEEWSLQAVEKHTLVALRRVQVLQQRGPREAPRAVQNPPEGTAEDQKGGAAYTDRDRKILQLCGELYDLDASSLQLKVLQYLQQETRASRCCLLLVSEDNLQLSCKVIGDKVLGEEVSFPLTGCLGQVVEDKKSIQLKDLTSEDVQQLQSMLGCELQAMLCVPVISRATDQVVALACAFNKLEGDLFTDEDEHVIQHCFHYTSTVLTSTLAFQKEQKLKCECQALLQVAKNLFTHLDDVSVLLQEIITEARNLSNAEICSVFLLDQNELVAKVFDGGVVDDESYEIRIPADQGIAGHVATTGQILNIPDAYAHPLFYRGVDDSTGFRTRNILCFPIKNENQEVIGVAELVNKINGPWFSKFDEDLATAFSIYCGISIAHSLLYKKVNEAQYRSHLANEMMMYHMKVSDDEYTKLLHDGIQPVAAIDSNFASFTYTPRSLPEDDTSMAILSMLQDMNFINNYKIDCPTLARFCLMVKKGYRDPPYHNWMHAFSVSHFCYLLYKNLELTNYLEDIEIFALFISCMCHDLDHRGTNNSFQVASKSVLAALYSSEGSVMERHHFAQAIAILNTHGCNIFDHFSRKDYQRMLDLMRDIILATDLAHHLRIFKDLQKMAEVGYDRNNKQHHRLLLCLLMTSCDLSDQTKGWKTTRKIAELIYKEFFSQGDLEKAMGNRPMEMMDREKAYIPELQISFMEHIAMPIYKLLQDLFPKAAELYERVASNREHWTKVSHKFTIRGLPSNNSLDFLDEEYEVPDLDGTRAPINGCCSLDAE

CC1=C(CC(=O)O)c2cc(F)ccc2/C1=C\c1ccc([S+](C)[O-])cc1 (stereo not shown) [Sulindac sulfoxide, sulindac]
IC50 [1]: > 300 µM
reduction of tumor growth ([2]; end of treatment, vs vehicle): approximately 55%
effect on body weight ([2]; not shown): without affecting body weight
maximum tolerated dosage [3]: approximately 50 mg/kg
IC50 [4]: 224 µM
IC50 [5]: > 300 µM
IC50 [6]: 120 µM
plasma level ([7]; 6 hours following a single oral dose of sulindac at 50 mg/kg): 23.1 ± 5.5 µM

Cc1ccc(-c2cc(C(F)(F)F)nn2-c2ccc(S(N)(=O)=O)cc2)cc1 [celecoxib]
effect on cGMP PDE activity [6]: inhibited cGMP PDE
HT-29 growth inhibition [8]: did inhibit tumor cell growth

COc1ccc2c(c1)c(CC(=O)O)c(C)n2C(=O)c1ccc(Cl)cc1 [Indomethacin, indomethacin]
IC50 [6]: 24 µM

CN1C(C(=O)Nc2ccccn2)=C(O)c2ccccc2S1(=O)=O [piroxicam]
effect on cGMP PDE activity [6]: did not affect cGMP PDE activity
HT-29 growth inhibition [8]: low potency

CCCCC1C(=O)N(c2ccccc2)N(c2ccccc2)C1=O [phenylbutazone]
effect on cGMP PDE activity [6]: did not affect cGMP PDE activity
HT-29 growth inhibition [8]: low potency

O=C(O)C1CCN(c2nc(NCc3ccc4c(c3)OCO4)c3cc(Cl)ccc3n2)CC1 [E4021]
increase in intracellular cGMP levels [9]: unable to induce a significant increase

CC(=O)Oc1ccccc1C(=O)O [aspirin]
effect on cGMP PDE activity [6]: did not affect cGMP PDE activity
HT-29 growth inhibition [8]: low potency

CN1CC(=O)N2[C@H](c3ccc4c(c3)OCO4)c3[nH]c4ccccc4c3C[C@@H]2C1=O [tadalafil]
effect on colon tumor cell growth ([8]; HT-29, SW480, HCT116): did not affect colon tumor cell growth

CCCc1nn(C)c2c(=O)[nH]c(-c3cc(S(=O)(=O)N4CCN(C)CC4)ccc3OCC)nc12 [sildenafil]
effect on colon tumor cell growth ([8]; HT-29, SW480, HCT116): did not affect colon tumor cell growth
inhibition of cGMP PDE activity in HT-29 lysate [10]: 42%

CCCCCC[C@@H]([C@@H](C)O)n1cnc2c(N)ncnc21 (racemic) [EHNA]
effect on colon tumor cell growth ([8]; HT-29, SW480, HCT116): only MY5445 was found to inhibit colon tumor cell growth
inhibition of cGMP PDE activity in HT-29 lysate [10]: less than 12%

C=C[C@@]1(C)CC(=O)[C@]2(O)[C@@]3(C)[C@@H](O)CCC(C)(C)[C@@H]3[C@H](O)[C@H](OC(C)=O)[C@@]2(C)O1 [forskolin]
effect on growth ([8]; HT-29, SW480, HCT116, 72 hours, concentrations up to 100 μM): did not significantly affect growth

CCOC(=O)C1=C[C@]2(CC)CCCN3CCc4c(n1c1ccccc41)[C@@H]32 [vinpocetine]
effect on colon tumor cell growth ([8]; HT-29, SW480, HCT116): only MY5445 was found to inhibit colon tumor cell growth

CC1=C(CC(=O)O)c2cc(F)ccc2/C1=C\c1ccc(S(C)(=O)=O)cc1 [Sulindac sulfone, sulindac sulfone]
IC50 [6]: 95.9 µM
concentration at 6 h [7]: 8.9 ± 1.2 µM

CS(=O)(=O)c1ccc(C2=C(c3ccccc3)C(=O)OC2)cc1 [Rofecoxib, rofecoxib]
IC50 [6]: > 300 µM

CSc1ccc(/C=C2/C(C)=C(CC(=O)O)c3cc(F)ccc32)cc1 [Sulindac sulfide, sulindac sulfide]
cAMP hydrolysis by PDE2 [11]: did not significantly inhibit
cAMP hydrolysis by PDE3 [12]: did not significantly inhibit
Tcf/Lef-mediated transcription [13]: significant reduction
effect on cAMP hydrolysis [14]: appreciably higher concentrations were necessary
IC50 [4]: 33.9 µM
IC50 [6]: 19.7 µM
concentration at 6 h [7]: 36.7 ± 10.2 µM
expression of cyclinD1 and survivin [15]: significant reduction
cGMP PDE inhibition in FHC lysate [16]: reduced sensitivity
IC50 [8]: 73 to 85 µM

Cc1[nH]c(=O)c(C#N)cc1-c1ccncc1 [milrinone]
effect on colon tumor cell growth ([8]; HT-29, SW480, HCT116): only MY5445 was found to inhibit colon tumor cell growth
inhibition of cGMP PDE activity in HT-29 lysate [10]: 31%

COc1ccc(C2CNC(=O)C2)cc1OC1CCCC1 (stereo not shown) [rolipram]
effect on colon tumor cell growth ([8]; HT-29, SW480, HCT116): only MY5445 was found to inhibit colon tumor cell growth

Clc1cccc(Nc2nnc(-c3ccccc3)c3ccccc23)c1 [MY5445, 1-(3-chloroanilino)-4-phenylphthalazine]
fold greater potency for tumor cGMP PDE compared to normal tissue [17]: more than 10 fold
Tcf/Lef-mediated transcription [13]: significant reduction
effect on cAMP hydrolysis [14]: without substantially affecting cAMP hydrolysis
expression of cyclinD1 and survivin [15]: significant reduction
IC50 [8]: 8 to 18 µM
